What was measured:
HL-60 = experiment: Cytotoxicity against human HL60 cells after 72 hrs by MTT assay; assay type: functional, cell-based; details: HL-60, 72 h
In short: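 HL-60 human tumor cells were plated 24 h ahead, then given various compound concentrations continuously for 72 h. Proliferation inhibition was measured by MTT tetrazolium reduction, and IC50 was derived from the inhibition rates. Etoposide (VP-16) was the positive control.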

A549 [1] = experiment: Cytotoxicity against human A549 cells after 72 hrs by SRB assay; details: A549, 72 h
A549 [2] = experiment: Cytotoxicity against human A549 cells after 24 hrs by SRB assay; assay type: functional, cell-based; details: A549, 24 h

CC1=Cc2ccc3c(c2CO1)OC(=C(C)C)C3=O [USTUSORANE B]
IC50 (HL-60): > 100 µM
IC50 (A549 [1]): > 100 µM

CC1(C)CCC[C@@]2(C)[C@H]1[C@H](OC(=O)/C=C/C=C/C=O)C=C1COC(=O)[C@@]12O [USTUSOLATE E]
IC50 (HL-60): 9 µM
IC50 (A549 [1]): > 100 µM

CO[C@H]1O[C@H](C)Cc2ccc3c(c21)OC(C(C)C)C3=O (stereo partly specified) [USTUSORANE D]
IC50 (HL-60): > 100 µM
IC50 (A549 [1]): > 100 µM

CC(C)(O)C1Cc2ccc(/C=C\CO)c(CO)c2O1 (stereo unspecified)
IC50 (A549 [2]): > 100 µM
IC50 (HL-60): > 100 µM

CC1=CC(=O)[C@H]2C(C)(C)[C@@H](O)CC[C@]2(C)[C@@]1(O)CO [USTUSOL A]
IC50 (HL-60): > 100 µM
IC50 (A549 [1]): > 100 µM

COC(/C=C/C=C/C(=O)O[C@@H]1C=C2COC(=O)[C@]2(O)[C@@]2(C)CCCC(C)(C)[C@H]12)OC [USTUSOLATE D]
IC50 (HL-60): > 100 µM
IC50 (A549 [1]): > 100 µM

CC(O)C/C=C/C=C/C(=O)O[C@@H]1C=C2COC(=O)[C@]2(O)[C@@]2(C)CCCC(C)(C)[C@H]12 (stereo partly specified) [USTUSOLATE C]
IC50 (HL-60): > 100 µM
IC50 (A549 [1]): 10.5 µM

CC(O)C/C=C/C=C/C=C/C(=O)OC1C=C2COC(=O)[C@]2(O)[C@@]2(C)CCCC(C)(C)[C@H]12 (stereo partly specified) [USTUSOLATE B]
IC50 (HL-60): > 100 µM
IC50 (A549 [1]): > 100 µM

CC1=CC(=O)[C@H]2C(C)(C)C[C@@H](O)C[C@]2(C)[C@@]1(O)CO [USTUSOL B]
IC50 (HL-60): > 100 µM
IC50 (A549 [1]): > 100 µM

CC(O)Cc1ccc2c(c1CO)OC(C(C)(C)O)C2 (stereo unspecified) [USTUSORANE E]
IC50 (HL-60): 0.13 µM
IC50 (A549 [1]): > 100 µM

CC(C)=C1Oc2c(ccc(CC(C)O)c2CO)C1=O (stereo unspecified) [USTUSORANE A]
IC50 (HL-60): > 100 µM
IC50 (A549 [1]): > 100 µM

CO[C@H]1O[C@H](C)Cc2ccc3c(c21)OC(=C(C)C)C3=O [USTUSORANE C]
IC50 (HL-60): > 100 µM
IC50 (A549 [1]): > 100 µM

CO[C@@H]1C=C(CO)[C@](O)(CO)[C@@]2(C)CCCC(C)(C)[C@H]12 [USTUSOL C]
IC50 (HL-60): > 100 µM
IC50 (A549 [1]): > 100 µM
